Data reported in ChEMBL document CHEMBL3576799, “Aranciamycins I and J, Antimycobacterial Anthracyclines from an Australian Marine-Derived Streptomyces sp” (J Nat Prod, 2015).
Converted amounts (≈) assume the structure as drawn.

What was measured:
Bacillus subtilis = experiment: Antibacterial activity against Bacillus subtilis ATCC 6051 after 24 hrs by spectrophotometric analysis; format: functional, organism-based; conditions: ATCC 6051, 24 h
Bacillus spizizenii = experiment: Antibacterial activity against Bacillus subtilis ATCC 6633 after 24 hrs by spectrophotometric analysis; format: functional, organism-based; conditions: ATCC 6633, 24 h
Staphylococcus aureus [1] = experiment: Antibacterial activity against Staphylococcus aureus ATCC 9144 after 24 hrs by spectrophotometric analysis; format: functional, organism-based; conditions: ATCC 9144, 24 h
Staphylococcus aureus [2] = experiment: Antibacterial activity against Staphylococcus aureus ATCC 25923 after 24 hrs by spectrophotometric analysis; format: functional, organism-based; conditions: ATCC 25923, 24 h
Escherichia coli = experiment: Antibacterial activity against Escherichia coli ATCC 11775 after 24 hrs by spectrophotometric analysis; format: functional, organism-based; conditions: DSM 30083 = JCM 1649 = ATCC 11775, 24 h
Pseudomonas aeruginosa = experiment: Antibacterial activity against Pseudomonas aeruginosa ATCC 10145 after 24 hrs by spectrophotometric analysis; format: functional, organism-based; conditions: ATCC 10145, 24 h
Candida albicans = experiment: Antifungal activity against Candida albicans ATCC 90028 after 48 hrs by spectrophotometric analysis; format: functional, organism-based; conditions: ATCC 90028, 48 h
SW-620 = experiment: Cytotoxicity against human SW620 cells assessed as growth inhibition after 48 hrs by MTT assay; format: functional, cell-based; conditions: SW-620, 48 h
Outline: (§1)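 Modified MTT assay on adherent human cancer lines: SW620 (epithelial-like colorectal carcinoma), NCI-H460 (epithelial-like lung carcinoma), KB-3-1 (epithelial-like cervix carcinoma) and HepG2 (hepatocellular carcinoma). Output given as IC50.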

HepG2 = experiment: Cytotoxicity against human HepG2 cells assessed as growth inhibition after 48 hrs by MTT assay; format: functional, cell-based; conditions: HepG2, 48 h; outline: as §1
[3] = Cytotoxicity against human KB-3-1 cells assessed as growth inhibition after 48 hrs by MTT assay; format: functional, cell-based; conditions: KB 3-1, 48 h; outline: as §1
NCI-H460 = experiment: Cytotoxicity against human NCI-H460 cells assessed as growth inhibition after 48 hrs by MTT assay; format: functional, cell-based; conditions: NCI-H460, 48 h; outline: as §1

SMILES | IC50 (Bacillus subtilis) [nM] | MIC (Bacillus subtilis) [µM] | IC50 (Bacillus spizizenii) [nM] | MIC (Bacillus spizizenii) [µM] | IC50 (Staphylococcus aureus [1]) [µM] | MIC (Staphylococcus aureus [1]) [µM] | IC50 (Staphylococcus aureus [2]) [µM] | MIC (Staphylococcus aureus [2]) [µM] | IC50 (Escherichia coli) [µM] | MIC (Escherichia coli) [µM] | IC50 (Pseudomonas aeruginosa) [µM] | MIC (Pseudomonas aeruginosa) [µM] | IC50 (Candida albicans) [µM] | MIC (Candida albicans) [µM] | IC50 (SW-620) [µM] | IC50 (HepG2) [µM] | IC50 [3] [µM] | IC50 (NCI-H460) [µM]
C[C@@H]1O[C@@H](O[C@H]2C[C@](C)(O)Cc3cc4c(c(O)c32)C(=O)c2c(O)cccc2C4=O)[C@H](O)[C@H](O)[C@H]1O | 1100 | 3.7 (≈ 1.8 µg/mL) | 3000 | 7.5 (≈ 3.65 µg/mL) | > 30 | > 30 | > 30 | > 30 | > 30 | > 30 | > 30 | > 30 | > 30 | > 30 | 7.5 | 12 | > 30 | 9
CO[C@H]1[C@H](O[C@H]2C[C@](C)(O)C(=O)c3cc4c(c(O)c32)C(=O)c2c(O)cccc2C4=O)O[C@@H](C)[C@H](O)[C@H]1O | 2400 | 7.2 (≈ 3.7 µg/mL) | 2800 | 7.5 (≈ 3.86 µg/mL) | > 30 | > 30 | > 30 | > 30 | > 30 | > 30 | > 30 | > 30 | > 30 | > 30 | 10 | 12 | > 30 | > 30
CO[C@H]1[C@H](O[C@H]2C[C@](C)(O)Cc3cc4c(c(O)c32)C(=O)c2c(O)cccc2C4=O)O[C@@H](C)[C@H](O)[C@H]1O | 2800 | 7.5 (≈ 3.75 µg/mL) | 2400 | 7.5 (≈ 3.75 µg/mL) | > 30 | > 30 | > 30 | > 30 | > 30 | > 30 | > 30 | > 30 | > 30 | > 30 | > 30 | > 30 | > 30 | > 30
CO[C@H]1[C@H](O[C@@H]2c3c(cc4c(c3O)C(=O)c3c(O)cccc3C4=O)C(=O)[C@@](C)(O)[C@H]2OC)O[C@@H](C)[C@H](O)[C@H]1O [ARANCIAMYCIN] | 6000 | 15 (≈ 8.17 µg/mL) | 5800 | 15 (≈ 8.17 µg/mL) | > 30 | > 30 | > 30 | > 30 | > 30 | > 30 | > 30 | > 30 | > 30 | > 30 | > 30 | 18 | > 30 | > 30
